In ChEMBL document CHEMBL1144684, “Evaluation of a series of naphthamides as potent, orally active vascular endothelial growth factor receptor-2 tyrosine kinase inhibitors” (J Med Chem, 2008):
The source made the active and inactive calls. No cut-off for these calls is given here.

Key:
HUVEC [1] = test: Selectivity of IC50 for VEGF-induced proliferation over IC50 for bFGF-induced proliferation of HUVEC; type: functional, Homo sapiens
How it was run: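 HUVECs were seeded at 3000 cells/well in DMEM/10% FBS with pen/strep and cultured for 22 h. They were preincubated 2 h with serially diluted compound, then stimulated with 50 ng/mL VEGF or 20 ng/mL bFGF for 72 h at 37 °C, 5% CO2. Cells were washed, frozen at -70 °C and stained with CyQuant. IC50s came from a four-parameter logistic fit, averaged over ≥2 experiments; the VEGF IC50 was compared against the bFGF IC50.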

[2] = Intrinsic clearance in rat liver microsomes at 1 uM; type: ADME, Microsome; details: read-out: Stability
How it was run: (§1)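 Human or rat liver microsomes (0.25 mg protein/mL) with 1 mM NADPH, 2 mM MgCl2 in 50 mM potassium phosphate pH 7.4 at 37 °C; compound 1 µM final. Sampled 0–40 min into acetonitrile, LC-MS/MS; ln % remaining vs time slope gives T1/2; CLint = (0.693/T1/2)/0.25 mg/mL.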

[3] = Intrinsic clearance in human liver microsomes at 1 uM; type: ADME, Microsome; details: read-out: Stability; how it was run: as §1
[4] = Clearance in Sprague-Dawley rat at 1 mg/kg, iv; type: ADME, organism-based; parameters: dose 1 mg/kg, route intravenous; details: in vivo
How it was run: (§2)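 Male Sprague–Dawley rats dosed iv via femoral vein as DMSO solution (1 or 0.5 mg/kg) or po by gavage as OraPlus suspension (pH 2.0–2.2 with methanesulfonic acid; 10 or 2 mg/kg). Serial jugular blood over 12–24 h; plasma acetonitrile precipitation, LC-MS/MS (MRM) with internal standard; noncompartmental parameters.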

Liver microsomes [5] = test: Metabolic stability assessed as covalent binding in absence of NADPH in rat liver microsomes at 10 uM after 1 hr; type: ADME, Microsome
How it was run: (§3)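 14C-labelled compound at 10 µM with human or rat liver microsomes (1 mg/mL) in 0.1 M potassium phosphate pH 7.4, with or without 1 mM NADPH and 1 mM glutathione, 60 min; quenched with ice-cold acetonitrile. Pellet washed with 80% methanol and ethanol/ether, solubilized, protein by BCA, radioactivity by scintillation counting.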

Liver microsomes [6] = test: Metabolic stability assessed as covalent binding in presence of NADPH and GSH in rat liver microsomes at 10 uM after 1 hr; type: ADME, Microsome; how it was run: as §3
[7] = Volume of distribution at steady state in Sprague-Dawley rat at 1 mg/kg, iv; type: ADME, organism-based; parameters: dose 1 mg/kg, route intravenous; details: in vivo, read-out: Vdss
How it was run: (§4)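 Male Sprague–Dawley rats given 1 mg/kg iv via femoral vein as DMSO solution or 10 mg/kg by oral gavage as OraPlus suspension, pH adjusted to 2.0–2.2 with methanesulfonic acid. Serial jugular blood over 12–24 h; plasma protein-precipitated with acetonitrile, quantified by LC-MS/MS (MRM) with internal standard; noncompartmental parameters.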

[8] = Half life in Sprague-Dawley rat at 1 mg/kg, iv; type: ADME, organism-based; parameters: dose 1 mg/kg, route intravenous; details: in vivo; how it was run: as §2
[9] = AUC (0 to infinity) in Sprague-Dawley rat at 10 mg/kg, po; type: ADME, organism-based; parameters: dose 10 mg/kg, route oral, time infinity; details: plasma; how it was run: as §2
[10] = Cmax in Sprague-Dawley rat at 10 mg/kg, po; type: ADME, organism-based; parameters: dose 10 mg/kg, route oral; details: in vivo; how it was run: as §2
[11] = Tmax in Sprague-Dawley rat at 10 mg/kg, po; type: ADME, organism-based; parameters: dose 10 mg/kg, route oral; details: in vivo; how it was run: as §4
[12] = Oral bioavailability in Sprague-Dawley rat at 10 mg/kg; type: ADME, organism-based; details: in vivo; how it was run: as §4
[13] = Aqueous solubility in 0.01 N Hcl; type: physicochemical
[14] = target: Vascular endothelial growth factor receptor 1 (Homo sapiens, UniProt P17948); test: Inhibition of human VEGFR1
[15] = target: Vascular endothelial growth factor receptor 3 (Homo sapiens) (UniProt P35916); test: Inhibition of human VEGFR3
[16] = target: Platelet-derived growth factor receptor alpha (Homo sapiens) (UniProt P16234); test: Inhibition of PDGFRalpha
[17] = target: Mast/stem cell growth factor receptor Kit (Homo sapiens) (UniProt P10721); test: Inhibition of c-Kit
[18] = target: Macrophage colony-stimulating factor 1 receptor (Homo sapiens) (UniProt P07333); test: Inhibition of c-fms
[19] = target: Receptor-type tyrosine-protein kinase FLT3 (Homo sapiens) (UniProt P36888); test: Inhibition of Flt3
[20] = target: Tyrosine-protein kinase Fgr (Homo sapiens, UniProt P09769); test: Inhibition of FGR
[21] = target: Tyrosine-protein kinase Lyn (Homo sapiens, UniProt P07948); test: Inhibition of Lyn
Mus musculus [22] = test: Inhibition of VEGF-induced vascular permeability in HEK293 cells expressing mouse recombinant VEGF implanted in CD1 nu/nu mouse assessed as Matrigel plug at 10 mg/kg, po after 6 hrs; type: functional, organism-based; parameters: dose 10 mg/kg
How it was run: (§5)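 HEK293 cells expressing murine VEGF (or vector) suspended in Matrigel, injected sc ventrally into CD-1 nu/nu mice. At 24 h, single oral gavage dose as OraPlus suspension; 6 h later Evans blue quantified in 1 cm2 skin over plug; plasma level taken at 6 h; n = 5/group.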

Rattus norvegicus = test: Inhibition of VEGF-induced angiogenesis in VEGF-soaked disk implanted in Sprague-Dawley rat cornea assessed as number of blood vessels intersecting the midpoint between disk and limbus after 7 days; type: functional; details: 168 h
[23] = AUC in VEGF-soaked disk implanted in Sprague-Dawley rat; type: ADME, organism-based; details: plasma
[24] = Cmax in VEGF-soaked disk implanted in Sprague-Dawley rat; type: ADME, organism-based; details: in vivo
Liver microsomes [25] = test: Metabolic stability assessed as covalent binding in presence of NADPH in human liver microsomes at 10 uM after 1 hr; type: ADME, Microsome; how it was run: as §3
Liver microsomes [26] = test: Metabolic stability assessed as covalent binding in absence of NADPH in human liver microsomes at 10 uM after 1 hr; type: ADME, Microsome; how it was run: as §3
Liver microsomes [27] = test: Metabolic stability assessed as covalent binding in presence of NADPH and GSH in human liver microsomes at 10 uM after 1 hr; type: ADME, Microsome; how it was run: as §3
Liver microsomes [28] = test: Metabolic stability assessed as covalent binding in presence of NADPH in rat liver microsomes at 10 uM after 1 hr; type: ADME, Microsome; how it was run: as §3
Angiopoietin-1 receptor = Angiopoietin-1 receptor (Homo sapiens, UniProt Q02763); test: Inhibition of Tie2
[29] = target: Hepatocyte growth factor receptor (Homo sapiens, UniProt P08581); test: Inhibition of c-Met
[30] = target: Tyrosine-protein kinase Lck (Homo sapiens, UniProt P06239); test: Inhibition of Lck
Aurora kinase A = target: T1, Aurora kinase A (Homo sapiens, UniProt O14965); test: Inhibition of Aurora A
T1 sequence (O14965 whole entry): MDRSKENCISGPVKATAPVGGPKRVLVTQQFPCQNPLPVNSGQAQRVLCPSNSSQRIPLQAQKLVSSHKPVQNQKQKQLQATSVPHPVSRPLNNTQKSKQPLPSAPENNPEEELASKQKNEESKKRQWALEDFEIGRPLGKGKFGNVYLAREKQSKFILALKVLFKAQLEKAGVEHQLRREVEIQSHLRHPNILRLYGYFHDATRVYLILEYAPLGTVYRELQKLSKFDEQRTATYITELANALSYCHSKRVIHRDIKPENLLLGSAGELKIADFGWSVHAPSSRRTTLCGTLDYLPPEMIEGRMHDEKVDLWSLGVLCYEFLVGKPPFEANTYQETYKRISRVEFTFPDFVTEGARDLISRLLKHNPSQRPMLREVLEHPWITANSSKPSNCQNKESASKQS

Aurora kinase B = Aurora kinase B (Homo sapiens, UniProt Q96GD4); test: Inhibition of Aurora B
HUVEC [31] = test: Inhibition of VEGF-induced proliferation of HUVEC; type: functional, cell-based; details: Homo sapiens
HUVEC [32] = test: Inhibition of bFGF-induced proliferation of HUVEC; type: functional, cell-based; details: Homo sapiens
How it was run: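 HUVEC seeded at 3000/well in DMEM with 10% FBS, 22 h; 2 h preincubation with serial compound dilutions, then 50 ng/mL VEGF or 20 ng/mL bFGF for 72 h at 37 °C. Freeze–thaw, CyQuant DNA dye read-out; IC50 by four-parameter logistic fit, averaged over ≥2 experiments.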

[33] = target: Tyrosine-protein kinase ABL1 (Homo sapiens, UniProt P00519)
[34] = AUC (0 to infinity) in Sprague-Dawley rat at 2 mg/kg, po; type: ADME, organism-based; parameters: time infinity, dose 2 mg/kg, route oral; details: plasma; how it was run: as §2
[35] = Cmax in Sprague-Dawley rat at 2 mg/kg, po; type: ADME, organism-based; parameters: dose 2 mg/kg, route oral; details: in vivo; how it was run: as §2
[36] = Tmax in Sprague-Dawley rat at 2 mg/kg, po; type: ADME, organism-based; parameters: dose 2 mg/kg, route oral; details: in vivo
How it was run: (§6)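 Male Sprague–Dawley rats dosed iv at 0.5 mg/kg as DMSO solution or po at 2 mg/kg as suspension in 100% OraPlus. Serial jugular blood, plasma LC-MS/MS quantitation, noncompartmental analysis.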

[37] = Oral bioavailability in Sprague-Dawley rat at 2 mg/kg; type: ADME, organism-based; details: in vivo; how it was run: as §6
Mus musculus [38] = test: Inhibition of VEGF-induced vascular permeability in HEK293 cells expressing mouse recombinant VEGF implanted in CD1 nu/nu mouse assessed as Matrigel plug at 3 mg/kg, po after 6 hrs; type: functional, organism-based; parameters: dose 3 mg/kg; how it was run: as §5
[39] = target: Vascular endothelial growth factor receptor 2 (Homo sapiens, UniProt P35968)

Chain of Platelet-derived growth factor receptor alpha (Homo sapiens) (P16234 whole entry): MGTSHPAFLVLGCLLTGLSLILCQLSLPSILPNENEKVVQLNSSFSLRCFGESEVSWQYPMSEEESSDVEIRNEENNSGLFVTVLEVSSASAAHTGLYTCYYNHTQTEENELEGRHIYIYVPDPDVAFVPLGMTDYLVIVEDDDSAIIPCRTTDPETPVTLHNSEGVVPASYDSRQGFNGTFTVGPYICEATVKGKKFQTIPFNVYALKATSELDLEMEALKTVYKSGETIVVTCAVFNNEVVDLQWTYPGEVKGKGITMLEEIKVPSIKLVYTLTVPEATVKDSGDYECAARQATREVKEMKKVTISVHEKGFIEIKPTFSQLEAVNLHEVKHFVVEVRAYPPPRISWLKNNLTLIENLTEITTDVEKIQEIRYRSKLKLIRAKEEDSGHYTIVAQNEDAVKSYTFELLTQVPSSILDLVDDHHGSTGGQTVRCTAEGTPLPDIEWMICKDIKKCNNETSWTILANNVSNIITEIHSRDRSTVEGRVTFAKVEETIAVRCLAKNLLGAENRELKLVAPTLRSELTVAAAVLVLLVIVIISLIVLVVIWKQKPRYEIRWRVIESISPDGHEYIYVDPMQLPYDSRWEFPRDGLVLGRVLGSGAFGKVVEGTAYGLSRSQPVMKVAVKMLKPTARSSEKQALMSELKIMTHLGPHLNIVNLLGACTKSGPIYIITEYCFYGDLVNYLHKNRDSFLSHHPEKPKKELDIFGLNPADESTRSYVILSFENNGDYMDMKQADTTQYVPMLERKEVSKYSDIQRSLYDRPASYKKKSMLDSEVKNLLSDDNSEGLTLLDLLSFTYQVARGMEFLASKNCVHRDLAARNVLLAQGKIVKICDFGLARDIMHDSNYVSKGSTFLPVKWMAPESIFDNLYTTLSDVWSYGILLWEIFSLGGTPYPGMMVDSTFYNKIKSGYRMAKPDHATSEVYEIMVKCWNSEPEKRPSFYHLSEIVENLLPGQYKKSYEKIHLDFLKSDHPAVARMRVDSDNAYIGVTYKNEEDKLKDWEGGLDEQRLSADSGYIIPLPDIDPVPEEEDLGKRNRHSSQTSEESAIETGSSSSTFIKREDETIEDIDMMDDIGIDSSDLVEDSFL
Chain of Mast/stem cell growth factor receptor Kit (Homo sapiens) (P10721 whole entry): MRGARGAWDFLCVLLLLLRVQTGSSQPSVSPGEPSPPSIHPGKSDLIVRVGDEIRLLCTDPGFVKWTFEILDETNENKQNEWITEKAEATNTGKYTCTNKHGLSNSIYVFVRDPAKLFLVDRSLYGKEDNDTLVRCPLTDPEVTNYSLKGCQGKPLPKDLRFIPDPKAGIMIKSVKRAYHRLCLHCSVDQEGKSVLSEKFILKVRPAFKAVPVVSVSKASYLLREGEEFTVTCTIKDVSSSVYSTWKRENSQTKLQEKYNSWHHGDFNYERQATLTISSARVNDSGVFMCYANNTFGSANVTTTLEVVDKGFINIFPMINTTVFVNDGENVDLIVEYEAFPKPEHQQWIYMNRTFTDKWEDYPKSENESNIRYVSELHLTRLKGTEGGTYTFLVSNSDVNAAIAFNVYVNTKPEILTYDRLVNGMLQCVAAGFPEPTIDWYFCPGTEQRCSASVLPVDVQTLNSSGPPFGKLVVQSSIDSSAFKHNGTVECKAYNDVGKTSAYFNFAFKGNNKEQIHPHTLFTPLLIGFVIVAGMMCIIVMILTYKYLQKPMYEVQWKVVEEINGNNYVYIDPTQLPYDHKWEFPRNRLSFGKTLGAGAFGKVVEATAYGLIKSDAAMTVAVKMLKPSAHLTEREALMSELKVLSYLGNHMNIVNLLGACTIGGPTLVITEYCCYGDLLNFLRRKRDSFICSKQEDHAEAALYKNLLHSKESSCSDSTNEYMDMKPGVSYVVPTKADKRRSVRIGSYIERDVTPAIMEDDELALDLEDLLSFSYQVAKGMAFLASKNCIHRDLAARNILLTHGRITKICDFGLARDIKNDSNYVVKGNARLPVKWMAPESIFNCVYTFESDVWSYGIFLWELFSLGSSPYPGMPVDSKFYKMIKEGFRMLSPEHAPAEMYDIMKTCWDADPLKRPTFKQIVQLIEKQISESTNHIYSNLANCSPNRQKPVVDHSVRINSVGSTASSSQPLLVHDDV
Chain of Hepatocyte growth factor receptor (P08581 whole entry): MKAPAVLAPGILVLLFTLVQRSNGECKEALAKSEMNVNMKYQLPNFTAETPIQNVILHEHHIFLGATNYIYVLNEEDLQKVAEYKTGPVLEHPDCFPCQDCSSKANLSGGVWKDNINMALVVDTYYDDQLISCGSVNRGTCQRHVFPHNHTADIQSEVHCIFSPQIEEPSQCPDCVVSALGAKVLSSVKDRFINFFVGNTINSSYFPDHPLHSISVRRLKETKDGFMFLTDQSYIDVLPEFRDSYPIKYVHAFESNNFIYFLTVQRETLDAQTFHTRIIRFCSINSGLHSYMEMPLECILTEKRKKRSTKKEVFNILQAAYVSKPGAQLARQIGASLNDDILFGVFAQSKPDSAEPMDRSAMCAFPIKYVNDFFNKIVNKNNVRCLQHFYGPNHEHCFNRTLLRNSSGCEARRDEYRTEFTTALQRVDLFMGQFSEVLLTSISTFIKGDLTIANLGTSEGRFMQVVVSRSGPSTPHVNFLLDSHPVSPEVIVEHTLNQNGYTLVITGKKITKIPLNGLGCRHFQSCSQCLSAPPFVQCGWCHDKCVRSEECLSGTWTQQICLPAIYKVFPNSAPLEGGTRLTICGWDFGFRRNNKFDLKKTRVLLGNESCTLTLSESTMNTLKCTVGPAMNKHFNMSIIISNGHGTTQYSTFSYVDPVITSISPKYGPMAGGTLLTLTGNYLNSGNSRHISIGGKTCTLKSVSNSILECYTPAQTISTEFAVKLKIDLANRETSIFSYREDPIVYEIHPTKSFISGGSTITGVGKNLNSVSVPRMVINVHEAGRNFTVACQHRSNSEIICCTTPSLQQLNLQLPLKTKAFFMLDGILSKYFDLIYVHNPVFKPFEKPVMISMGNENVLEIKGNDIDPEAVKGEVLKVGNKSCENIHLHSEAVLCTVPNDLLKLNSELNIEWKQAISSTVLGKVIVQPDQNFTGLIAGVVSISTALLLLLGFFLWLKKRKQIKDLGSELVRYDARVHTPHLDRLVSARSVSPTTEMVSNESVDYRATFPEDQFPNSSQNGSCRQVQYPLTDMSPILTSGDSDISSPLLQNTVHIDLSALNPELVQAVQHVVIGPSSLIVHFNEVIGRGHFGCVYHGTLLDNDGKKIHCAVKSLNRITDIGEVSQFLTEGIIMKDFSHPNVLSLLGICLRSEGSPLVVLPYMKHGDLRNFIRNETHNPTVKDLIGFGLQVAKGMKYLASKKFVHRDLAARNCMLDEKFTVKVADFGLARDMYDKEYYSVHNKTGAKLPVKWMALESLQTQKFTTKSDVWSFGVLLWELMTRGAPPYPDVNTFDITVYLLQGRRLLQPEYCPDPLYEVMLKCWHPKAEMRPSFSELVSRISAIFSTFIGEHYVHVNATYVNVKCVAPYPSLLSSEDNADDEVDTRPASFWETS
Chain of Tyrosine-protein kinase Lyn (P07948 whole entry): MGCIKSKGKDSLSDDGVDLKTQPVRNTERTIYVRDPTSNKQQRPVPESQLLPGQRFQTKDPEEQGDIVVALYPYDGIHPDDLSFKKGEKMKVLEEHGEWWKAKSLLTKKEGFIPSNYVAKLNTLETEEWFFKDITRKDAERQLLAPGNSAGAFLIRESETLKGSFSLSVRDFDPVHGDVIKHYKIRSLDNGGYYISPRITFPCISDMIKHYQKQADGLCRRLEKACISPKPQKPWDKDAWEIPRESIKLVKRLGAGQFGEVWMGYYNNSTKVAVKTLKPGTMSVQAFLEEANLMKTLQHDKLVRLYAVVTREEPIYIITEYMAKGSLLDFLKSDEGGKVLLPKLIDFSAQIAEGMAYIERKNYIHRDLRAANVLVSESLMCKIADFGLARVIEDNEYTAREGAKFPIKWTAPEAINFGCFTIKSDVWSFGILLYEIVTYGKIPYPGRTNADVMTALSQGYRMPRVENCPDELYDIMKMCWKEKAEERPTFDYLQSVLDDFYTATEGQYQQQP
Chain of Aurora kinase B (Q96GD4 whole entry): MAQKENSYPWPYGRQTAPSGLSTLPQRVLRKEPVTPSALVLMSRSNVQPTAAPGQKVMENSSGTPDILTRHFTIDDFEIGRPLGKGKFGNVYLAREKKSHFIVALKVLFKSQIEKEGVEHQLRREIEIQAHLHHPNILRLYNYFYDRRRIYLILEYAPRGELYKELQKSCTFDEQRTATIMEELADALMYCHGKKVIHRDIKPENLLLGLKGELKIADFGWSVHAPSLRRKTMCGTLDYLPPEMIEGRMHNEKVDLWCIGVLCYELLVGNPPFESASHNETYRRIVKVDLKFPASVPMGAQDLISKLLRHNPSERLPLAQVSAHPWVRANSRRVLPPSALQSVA
Chain of Tyrosine-protein kinase Lck (P06239 whole entry): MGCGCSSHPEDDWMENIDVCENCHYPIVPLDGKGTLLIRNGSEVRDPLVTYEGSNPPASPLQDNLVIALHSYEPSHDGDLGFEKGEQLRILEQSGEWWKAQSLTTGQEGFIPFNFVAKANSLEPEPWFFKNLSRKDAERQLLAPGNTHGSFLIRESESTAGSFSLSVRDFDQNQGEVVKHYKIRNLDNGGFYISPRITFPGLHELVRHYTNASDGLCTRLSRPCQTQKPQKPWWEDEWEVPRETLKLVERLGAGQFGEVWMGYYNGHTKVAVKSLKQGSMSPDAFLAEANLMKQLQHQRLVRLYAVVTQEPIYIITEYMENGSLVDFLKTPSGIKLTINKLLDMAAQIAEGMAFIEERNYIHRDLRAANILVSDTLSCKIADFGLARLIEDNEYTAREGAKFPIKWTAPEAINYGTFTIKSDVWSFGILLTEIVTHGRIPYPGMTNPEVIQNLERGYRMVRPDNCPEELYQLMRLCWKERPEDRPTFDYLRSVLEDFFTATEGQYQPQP

| SMILES | Selectivity ratio (HUVEC [1]) | microsomal CLint at 1 µM [2] | microsomal CLint at 1 µM [3] | clearance [4] | Stability (Liver microsomes [5]) | Stability (Liver microsomes [6]) | Vd [7] | half-life [8] | solubility [13] | Activity [15] | Activity [16] | Activity [17] | Activity [18] | IC50 [21] | ED50 (Rattus norvegicus) | AUC [23] | Cmax [24] | Stability (Liver microsomes [25]) | Stability (Liver microsomes [26]) | Stability (Liver microsomes [27]) | further results |
| --- | --- | --- | --- | --- | --- | --- | --- | --- | --- | --- | --- | --- | --- | --- | --- | --- | --- | --- | --- | --- | --- |
| COc1cc2nccc(Oc3ccc4c(C(=O)NC5CC5)cccc4c3)c2cc1OC | >100 | 21 µL/min/mg | 31 µL/min/mg | 2.18 mL/min/kg | 1.5 pmol/mg/h | 153 pmol/mg/h | 1.04 L/kg | 8.4 h | > 200 µg/mL | Active | Active | Active | Active | 27 nM | 0.01 mg/kg | 0.32 µM·h | 20 nM | 357 pmol/mg/h | 1.5 pmol/mg/h | 153 pmol/mg/h | AUC(0-inf) [9]: 50200 ng·h/mL; Cmax [10]: 6150 ng/mL; Tmax [11]: 2.5 h; bioavailability [12]: 66%; Activity [14]: Active; Activity [19]: inactive; IC50 [20]: 396 nM; Cp (Mus musculus [22]): 1 µM; Stability (Liver microsomes [28]): 60 pmol/mg/h; IC50 (Angiopoietin-1 receptor): 25000 nM; IC50 [29]: 20000 nM; IC50 [30]: 330 nM; IC50 (Aurora kinase A): 2000 nM; IC50 (Aurora kinase B): 118 nM; IC50 (HUVEC [31]): 0.91 nM; IC50 (HUVEC [32]): 170 nM; IC50 [33]: 466 nM |
| COCCNC(=O)c1cccc2cc(Oc3ccnc4cc(OC)c(OC)cc34)ccc12 | >100 | 48 µL/min/mg | 32 µL/min/mg | 8.87 mL/min/kg | 125 pmol/mg/h | 1.6 pmol/mg/h | 1.13 L/kg | 1.6 h | > 200 µg/mL | Active | Active | Active | Active | 275 nM | 0.04 mg/kg | 0.52 µM·h | 40 nM | 321 pmol/mg/h | 125 pmol/mg/h | 1.6 pmol/mg/h | AUC(0-inf) [34]: 3770 ng·h/mL; Cmax [35]: 543 ng/mL; Tmax [36]: 2 h; bioavailability [37]: 99%; IC50 [14]: 73 nM; Cp (Mus musculus [38]): 0.2 µM; Stability (Liver microsomes [28]): 353 pmol/mg/h; IC50 (Angiopoietin-1 receptor): 25000 nM; IC50 [29]: 20000 nM; IC50 [30]: 1200 nM; IC50 (Aurora kinase A): 7200 nM; IC50 (Aurora kinase B): 130 nM; IC50 (HUVEC [31]): 0.64 nM; IC50 (HUVEC [32]): 1140 nM; IC50 [39]: 12 nM |
